{"source": "PubChem BioAssay AID504383", "about": "(The Scripps Research Institute Molecular Screening Center, 2011)", "note": "Screen size: about 2,500 compounds; about 1,200 (48%) were called active. So high a share suggests a set chosen from earlier hits. Some of the results follow. Values without a mark were called inactive.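 Rule for the calls: active = mean activation above the low control average plus 3 SD, as set in the primary screen (cut at about 12% in these data); inactive = the rest.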"}
{"molecular_target": "Troponin I, cardiac muscle (Homo sapiens) + Troponin T, cardiac muscle (Homo sapiens) + Troponin C, slow skeletal and cardiac muscles (Homo sapiens) (UniProt P19429+P45379+P63316)", "experiment": "calcium sensitizers of cardiac thin filaments – biochemical, IANBD-TnC fluorescence, triplicate, confirmation (AID 504383);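 note: 0% = DMSO at 0.472 mM calcium and 100% = DMSO at 2.9 mM calcium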", "conditions": "IANBD-labeled cardiac RTF, Ca2+ sensitivity fluorescence; at 7.2 µM; active compounds read high; scaled from EC20 to saturating calcium; tested at EC20 calcium, 0.472 mM", "in_short": "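Test system: labelled regulated thin filament protein complex. Dosing: single nominal compound dose of 7.2 µM. Benchmarks: EC20 and EC100 calcium wells. Read-out basis: fluorescence gain scaled between EC20 and EC100 calcium controls. Probe or stimulus: submaximal calcium at 0.472 mM (EC20). Technique: fluorescence. Times: 15 min compound exposure, 25 °C.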"}
{"smiles": "Nc1nnnn1/N=C/c1cc(Cl)cc(Cl)c1O", "activation": "11%"}
{"smiles": "CCc1cc(C(=O)Nc2ccc(OC)nc2)sc1C", "activation": "4.99%"}
{"smiles": "CCN(CC)CCCNc1ccc2ncn3c4ccc(O)cc4c(=O)c1c23", "activation": "-1.43%"}
{"smiles": "COc1cc2c(cc1NC(=O)COC(=O)/C=C/c1ccc([N+](=O)[O-])cc1)oc1ccccc12", "activation": "4480% (active)"}
{"smiles": "CCN1C(=O)c2cccc3c(N)ccc(c23)C1=O", "activation": "5.33%"}
{"smiles": "Nc1ccc2nc3c(=O)[nH]c(=S)[nH]c3nc2c1", "activation": "28.7% (active)"}
{"smiles": "O=C(CSc1nnc(-c2ccco2)o1)NC1CCCCC1", "activation": "6.06%"}
{"smiles": "COC(=O)c1[nH]c2ccc(C)cc2c1NC(=O)C(C)N1CCN(C2CCCCC2)CC1", "note": "(centres undefined)", "activation": "10.5%"}
{"smiles": "CC1CC1c1ccc(/C=C(\\C#N)C(=O)Nc2ccc(Cl)cc2Cl)o1", "note": "(centres undefined)", "activation": "19.9% (active)"}
{"smiles": "O=C(Cn1ncc2c3ccccc3n(Cc3cccc(Cl)c3)c2c1=O)NCC1CCCO1", "note": "(centres undefined)", "activation": "5.86%"}
{"smiles": "CSc1ccc(C2NC(=O)c3c(sc4c3CCN(C)C4)N2)cc1", "note": "(centres undefined)", "activation": "22.9% (active)"}
{"smiles": "CC(=O)c1sc2nc(-c3cccs3)cc(C(F)(F)F)c2c1N", "activation": "-0.48%"}
{"smiles": "COc1ccc(N2C(=O)c3cccc4c(N(C)CCO)ccc(c34)C2=O)cc1", "activation": "4.11%"}
{"smiles": "O=c1[nH][nH]c(C(F)(F)F)c1C=Nc1cccc(Cl)c1", "activation": "60% (active)"}
{"smiles": "O=C(O)c1cccc(-c2ccc(/C=N/Nc3ccc([N+](=O)[O-])cc3)o2)c1", "activation": "12.7% (active)"}
{"smiles": "CCCOc1ccc(C2C(C(=O)c3ccc(C)o3)=C(O)C(=O)N2CCCn2ccnc2)cc1", "note": "(centres undefined)", "activation": "64.1% (active)"}
{"smiles": "CCc1ccc(C(=O)Nc2cccnc2Oc2ccc(Cl)cc2)cc1", "activation": "22% (active)"}
{"smiles": "COc1ccc2cc(CN(CC3CCCO3)C(=S)NCc3ccco3)c(=O)[nH]c2c1", "note": "(centres undefined)", "activation": "1.66%"}
{"smiles": "COc1ccccc1NC(=O)COC(=O)c1cnc(C)cn1", "activation": "101% (active)"}
{"smiles": "O=C(Cc1ccccc1)Nc1cccc(-c2nc3ncccc3o2)c1", "activation": "15.3% (active)"}
{"smiles": "O=C1c2ccsc2SCCN1Cc1ccc(F)cc1", "activation": "27.7% (active)"}
{"smiles": "O=C1CCC[C@@H]2C[C@@]3(C[C@@H]4CCN1[C@H]24)Nc1cc([N+](=O)[O-])ccc1NC3=NC1CCCCC1", "activation": "41.2% (active)"}
{"smiles": "CCn1c(=O)c(C(=O)CN2CCCc3ccccc32)c(N)n(Cc2ccccc2)c1=O", "activation": "60% (active)"}
{"smiles": "CC(C)CSC1=NSC2=NC(=O)/C(=C\\c3coc4ccccc4c3=O)C(=N)N12", "activation": "45.1% (active)"}
{"smiles": "CC(=O)N1C(=O)C(=C2C=C(C)OC(C)=C2)c2ccccc21", "activation": "62.7% (active)"}
{"smiles": "CCOc1ccc(C2CC(c3c(O)c4ccccc4oc3=O)=NN2c2ccccc2)cc1OC", "note": "(centres undefined)", "activation": "22.3% (active)"}
{"smiles": "O=C(O)c1ccccc1C1=Nc2ccc(O)cc2Oc2cc(O)ccc21", "activation": "5.85%"}
{"smiles": "COC(=O)CCc1c(C)c(C(=O)c2cc(F)c(F)c(F)c2F)c2ccccn12", "activation": "-2.54%"}
{"smiles": "NC(=S)Nc1c(Cl)cccc1Cl", "activation": "1.18%"}
{"smiles": "CCOC(=O)c1c(NC(=O)COC(=O)Cc2ccccc2[N+](=O)[O-])sc(C(=O)N(C)C)c1C", "activation": "6.12%"}
{"smiles": "Cc1cc(-n2c(=O)c(C#N)cc3c(=O)n4ccccc4nc32)no1", "activation": "14.7% (active)"}
{"smiles": "COc1ccc2nc(-c3ccccn3)[nH]c2c1", "activation": "93.2% (active)"}
{"smiles": "CC(=O)Nc1ccc2nc3c(=O)n(C)c(=O)n(C)c3nc2c1", "activation": "18.8% (active)"}
{"smiles": "CC(=O)c1ccc(NC(=O)CN2C(=O)/C(=C/C=C/c3ccccc3)SC2=S)cc1", "activation": "13.7% (active)"}
{"smiles": "CN1CCCc2cc3c(C(F)(F)F)cc(=O)oc3nc21", "activation": "10.7%"}
{"smiles": "Cc1cc(C)nc(SCCCNCc2ccc(Br)cc2)n1", "activation": "9.74%"}
{"smiles": "CCC1OC23CCCCC2C(C#N)(C(=N)O3)C1(C#N)C#N", "note": "(centres undefined)", "activation": "10.4%"}
{"smiles": "CCOC(=O)C1=C(C)NC(C)=C(C(=O)OCC)C1c1ccco1", "activation": "8.22%"}
{"smiles": "Brc1ccc(-c2cnnc(N3CCCC3)n2)cc1", "activation": "184% (active)"}
{"smiles": "Cc1ccc(-c2noc(-c3c(C)noc3C)n2)cc1", "activation": "9.16%"}
{"smiles": "CCOc1ccc(-c2ncncc2-c2ccccc2OC)c(O)c1", "activation": "5.97%"}
{"smiles": "CC(=O)Nc1sc2c(c1-c1nc3ccccc3s1)CN(C(C)C)CC2", "activation": "3.29%"}
{"smiles": "CCN1CCN(Cc2c(O)ccc3c2O/C(=C\\C=C\\c2ccccc2)C3=O)CC1", "activation": "65.3% (active)"}
{"smiles": "Cc1cc(=O)oc2cc(OCC(=O)OCC(=O)NC(C)C)ccc12", "activation": "14.7% (active)"}
{"smiles": "N#Cc1c(-c2ccccc2F)cc(C2CC2)nc1SCC(=O)c1cccs1", "activation": "14.3% (active)"}
{"smiles": "CCCN1C(=O)S/C(=C\\c2ccc(N3CCOCC3)o2)C1=O", "activation": "1.26%"}
{"smiles": "N#C/C(=C\\c1ccc(N2CCOCC2)o1)c1nc2ccccc2[nH]1", "activation": "29.6% (active)"}
{"smiles": "CC1(C)CC(=O)C(C=Nc2cc(C(=O)c3ccccc3)ccc2N)=C(O)C1", "activation": "32% (active)"}
{"smiles": "COC(=O)c1ccc(CS(=O)(=O)c2ccc(F)cc2)o1", "activation": "1.48%"}
{"smiles": "CCOC(=O)/C(=C/C=C1\\Sc2cc(C)c(C)cc2N1CC)C(C)=O", "activation": "4.3%"}
{"smiles": "COc1cc(/C=N\\NC(=O)CC(=O)NCCc2ccccc2)ccc1O", "activation": "7.55%"}
{"smiles": "Brc1ccc2[nH]c3nc(SCCN4CCOCC4)nnc3c2c1", "activation": "6.16%"}
{"smiles": "CN(CC(=O)NCc1ccc(Cl)cc1)S(=O)(=O)c1cccc2cccnc12", "activation": "12.1% (active)"}
{"smiles": "COc1cccc(/C(O)=C/c2nc3ccc(C(=O)NCCc4cccc(C)c4)cc3[nH]c2=O)c1", "activation": "9.81%"}
{"smiles": "CN(C)c1ccc(/C=C/C(=O)c2ccc(O)cc2)cc1", "activation": "1.84%"}
{"smiles": "Cc1ccc(CNC(=O)CCS(=O)(=O)c2cc3c(cc2C)NC(=O)CO3)cc1", "activation": "3.23%"}
{"smiles": "COc1cccc(S(=O)(=O)Nc2cccc(C(=O)N3CCCCCC3)c2)c1", "activation": "-0.51%"}
{"smiles": "O=C(COc1ccc(Cl)cc1[N+](=O)[O-])N1CCCCCC1", "activation": "5.74%"}
{"smiles": "C=CCn1c(C)cc(-c2csc(N)n2)c1C", "activation": "9.08%"}
{"smiles": "O=C(/C=C/c1cn(CC(O)CN2CCCCCC2)c2ccccc12)c1cccs1", "note": "(centres undefined)", "activation": "13.4% (active)"}
{"smiles": "Cc1cccc(OCCNc2ccc(C(F)(F)F)cc2[N+](=O)[O-])c1", "activation": "159% (active)"}
{"smiles": "Oc1ccc2nnc3c(Br)cnn3c2c1", "activation": "7.23%"}
{"smiles": "COCc1cc(C)n(CC(=O)Nc2ccccc2C(=O)OC)c(=O)c1C#N", "activation": "23.2% (active)"}
{"smiles": "Cc1ccc(N2C(=O)C3C(C(=O)c4ccccc4)=NN(c4ccccc4)C3C2=O)cc1", "note": "(centres undefined)", "activation": "29.5% (active)"}
{"smiles": "COc1ccc(/C=c2\\s/c(=C/C(=O)c3ccc(C)cc3)[nH]c2=O)cc1OC", "activation": "1.66%"}
{"smiles": "CCN(CC)c1ccc(-c2sc(Nc3ccccc3)n[n+]2-c2ccc(F)cc2)cc1", "activation": "18.7% (active)"}
{"smiles": "Cc1ccc(N=Nc2c(O)[nH]c3ccc(F)cc23)cc1", "activation": "20.6% (active)"}
{"smiles": "COc1ccc(/C=C2\\Oc3cc(OCC(=O)N4CCC[C@H]4CO)ccc3C2=O)c(OC)c1", "activation": "13.8% (active)"}
{"smiles": "Cc1nc(NC(=O)C(Cl)Cl)sc1C(=O)N(C)C", "activation": "8.86%"}
{"smiles": "C[C@H]1CCC(=O)N([C@H](CSc2ccc(Br)cc2)Cc2ccccc2)CC1", "activation": "6.56%"}
{"smiles": "COCCCNc1c2c3c(cccc3[nH]c1=O)C(=O)c1ccccc1-2", "activation": "13.2% (active)"}
{"smiles": "Cc1cc(C(=O)NNC(=S)Nc2ccccc2C)cs1", "activation": "15.8% (active)"}
{"smiles": "COc1ccc(OC)c(-n2nnnc2SCC(=O)NCCc2ccccc2)c1", "activation": "12.5% (active)"}
{"smiles": "CCNc1ccc2noc3c2c1C(=O)c1ccccc1-3", "activation": "15.8% (active)"}
{"smiles": "C=CCNC(=S)N(CC=C)C1CCS(=O)(=O)C1", "note": "(centres undefined)", "activation": "6.54%"}
{"smiles": "COc1ncnc2c1NC1=C(S2)C(=NCCC(=O)O)CC(C)(C)C1", "activation": "70.3% (active)"}
{"smiles": "N#CC1=C(N)OC2=C(CC/C2=C\\c2ccccc2Cl)C1c1ccccc1Cl", "note": "(centres undefined)", "activation": "317% (active)"}
{"smiles": "Cc1cc(C(=O)NNC(=S)NCc2ccccc2)cs1", "activation": "7.2%"}
{"smiles": "CCCCn1c(N)c(N(CC(C)C)C(=O)Cc2ccc(S(=O)(=O)N3CCOCC3)s2)c(=O)[nH]c1=O", "activation": "8.87%"}
{"smiles": "COc1ccccc1NC(=O)CC(=O)CSc1nnc(-c2ccc(C)cc2)n1-c1ccccc1", "activation": "3.38%"}
{"smiles": "Cc1cccc2cc3c(N)c(C(=O)N4CCc5ccccc54)sc3nc12", "activation": "7.08%"}
{"smiles": "Clc1ccc(-n2cc(-c3ccc(Br)cc3)[n+]3c2CCCCC3)cc1", "activation": "0.54%"}
{"smiles": "COc1cccc(/C(O)=C/c2nc3ccc(C(=O)NCCc4ccc(Cl)cc4)cc3[nH]c2=O)c1", "activation": "6.19%"}
{"smiles": "O=C(O)c1ncc(-c2ccccc2)cn1", "activation": "128% (active)"}
{"smiles": "CC1CCN(S(=O)(=O)c2ccc(N=NC3=C(O)CC(C)(C)CC3=O)cc2)CC1", "activation": "11.9% (active)"}
{"smiles": "CC1=NN(C(=O)c2ccccc2-n2cccc2)C(O)(C(F)(F)F)C1", "note": "(centres undefined)", "activation": "15.7% (active)"}
{"smiles": "C[C@@H](NC(=O)c1ncn(C)c1C(=O)N[C@H](C)c1ccccc1)c1ccccc1", "activation": "2.64%"}
{"smiles": "O=C1CCNc2ccc(-c3ccccc3)cc21", "activation": "7.84%"}
{"smiles": "CCn1c(CNc2ccc(C(=O)O)cc2)nc2ccccc21", "activation": "-2.9%"}
{"smiles": "CC1(c2ccc(OC(F)F)cc2)NC(=O)N(CC(=O)Nc2ccc(F)cc2)C1=O", "note": "(centres undefined)", "activation": "1.92%"}
{"smiles": "O=C(Nc1ccc(S(=O)(=O)Nc2ncccn2)cc1)C1CC(=O)N(c2ccccc2)C1", "note": "(centres undefined)", "activation": "0.68%"}
{"smiles": "Oc1ccc2ccc3cccc[n+]3c2c1", "activation": "68.4% (active)"}
{"smiles": "CSC1=NSC2=NC(=O)/C(=C/c3coc4ccccc4c3=O)C(=N)N12", "activation": "3.64%"}
{"smiles": "Nc1ccc2cc3[nH]c4cc(N)ccc4c3nc2c1", "activation": "13.7% (active)"}
